In ChEMBL document CHEMBL1127659, “In vitro and in vivo activities of reduced-size antagonists of luteinizing hormone-releasing hormone” (J Med Chem, 1994):
In brackets after ≈: the same amount, converted by molar mass. Where a SMILES comes first, the peptide text is derived from it. [ ]: non-standard residue; d: D form. The star is where a group is joined. Propanoyl(3-(4-F-phenyl)) = O=C(CCc1ccc(F)cc1)*; Propanoyl(3-(4-Cl-Ph)) = O=C(CCc1ccc(Cl)cc1)*; dPhe(4-Cl) = N[C@H](Cc1ccc(Cl)cc1)C(=O)O; d1Nal = N[C@H](Cc1cccc2ccccc12)C(=O)O; d2Nal = N[C@H](Cc1ccc2ccccc2c1)C(=O)O; Lys(iPr) = CC(C)NCCCC[C@H](N)C(=O)O; NMeY = CN[C@@H](Cc1ccc(O)cc1)C(=O)O; d3Pal = N[C@H](Cc1cccnc1)C(=O)O; Nicotinoyl = O=C(c1cccnc1)*

How the values were obtained:
Rattus norvegicus [1] = species: Rattus norvegicus; assay: Effective dose required for maximal release of histamine from rat peritoneal mast cells; type: functional; conditions: read-out: ED50 (the source's name)
Outline: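 Rat peritoneal mast cells; histamine release measured. ED50 is the antagonist dose giving 50% of maximal histamine release, in micrograms per milliliter. All compounds tested as TFA salts.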

Rattus norvegicus [2] = species: Rattus norvegicus; assay: In vitro antagonistic potency against release of luteinizing hormone (LH) from cultured rat pituitary cells.; type: functional; conditions: Pituitary gland cell, read-out: pA2 (converted)
Outline: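 Cultured rat pituitary cells, agonist-stimulated LH release. pA2 is the negative log of the antagonist concentration that makes a 2-fold higher agonist concentration necessary to release LH. Compounds tested as TFA salts.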

Rattus norvegicus [3] = species: Rattus norvegicus; assay: Percentage suppression of the LH in castrated rat after 2 hr of doing

| Compound | Kb (Rattus norvegicus [2]) [nM] | also measured |
| --- | --- | --- |
| CC(=O)N[C@H](Cc1ccc2ccccc2c1)C(=O)N[C@H](Cc1ccc(Cl)cc1)C(=O)N[C@H](Cc1cccnc1)C(=O)N[C@@H](CO)C(=O)N(C)[C@@H](Cc1ccc(O)cc1)C(=O)N[C@H](CCCCNC(=O)c1cccnc1)C(=O)N[C@@H](CC(C)C)C(=O)N[C@@H](CCCCNC(C)C)C(=O)N1CCC[C@H]1C(=O)N[C@H](C)C(N)=O (Ac-[d2Nal][dPhe(4-Cl)][d3Pal]S[NMeY][dK](Nicotinoyl)L[Lys(iPr)]P[dA]-NH2) | – | EC50 (Rattus norvegicus [1]): 10 µg/mL (≈ 6.51 µM) |
| CCNC(=O)[C@@H]1CCCN1C(=O)[C@H](CCCN=C(N)N)NC(=O)[C@H](CC(C)C)NC(=O)[C@@H](CCCCNC(=O)c1cccnc1)NC(=O)[C@H](Cc1ccc(O)cc1)N(C)C(=O)[C@H](CO)NC(=O)[C@@H](Cc1c[nH]c2ccccc12)NC(=O)CCc1ccc(F)cc1F | 0.00891 | – |
| CCNC(=O)[C@@H]1CCCN1C(=O)[C@H](CCCN=C(N)N)NC(=O)[C@H](CC(C)C)NC(=O)[C@@H](Cc1c[nH]c2ccccc12)NC(=O)[C@H](Cc1ccc(O)cc1)N(C)C(=O)[C@H](CO)NC(=O)[C@@H](Cc1cccc2ccccc12)NC(=O)CCc1ccc(Br)cc1 | 0.00631 | – |
| CCNC(=O)[C@@H]1CCCN1C(=O)[C@H](CCCN=C(N)N)NC(=O)[C@H](CC(C)C)NC(=O)[C@@H](Cc1c[nH]c2ccccc12)NC(=O)[C@H](Cc1ccc(O)cc1)NC(=O)[C@H](CO)NC(=O)[C@H](Cc1c[nH]c2ccccc12)NC(=O)CCc1ccccc1F | 0.447 | – |
| CCNC(=O)[C@@H]1CCCN1C(=O)[C@H](CCCN=C(N)N)NC(=O)[C@H](CC(C)C)NC(=O)[C@@H](Cc1c[nH]c2ccccc12)NC(=O)[C@H](Cc1ccc(O)cc1)NC(=O)[C@H](CO)NC(=O)[C@@H](Cc1c[nH]c2ccccc12)NC(=O)CCc1ccc(Cl)cc1 | 0.166 | – |
| CCNC(=O)[C@@H]1CCCN1C(=O)[C@H](CCCN=C(N)N)NC(=O)[C@H](CC(C)C)NC(=O)[C@@H](Cc1c[nH]c2ccccc12)NC(=O)[C@H](Cc1ccc(O)cc1)NC(=O)[C@H](CO)NC(=O)[C@H](Cc1c[nH]c2ccccc12)NC(=O)[C@H](Cc1ccccc1)NC(C)=O | 9.55 | – |
| CCNC(=O)[C@@H]1CCCN1C(=O)[C@H](CCCN=C(N)N)NC(=O)[C@H](CC(C)C)NC(=O)[C@@H](Cc1c[nH]c2ccccc12)NC(=O)[C@H](Cc1ccc(O)cc1)NC(=O)[C@H](CO)NC(=O)[C@H](Cc1c[nH]c2ccccc12)NC(=O)CCc1cccc(F)c1 | 0.891 | – |
| CCNC(=O)[C@@H]1CCCN1C(=O)[C@H](CCCN=C(N)N)NC(=O)[C@H](CC(C)C)NC(=O)[C@@H](Cc1c[nH]c2ccccc12)NC(=O)[C@H](Cc1ccc(O)cc1)NC(=O)[C@H](CO)NC(=O)[C@@H](Cc1c[nH]c2ccccc12)NC(=O)CCc1ccc(F)c(F)c1 | 0.0355 | – |
| CCNC(=O)[C@@H]1CCCN1C(=O)[C@H](CCCN=C(N)N)NC(=O)[C@H](CC(C)C)NC(=O)[C@@H](Cc1c[nH]c2ccccc12)NC(=O)[C@H](Cc1ccc(O)cc1)NC(=O)[C@H](CO)NC(=O)[C@H](Cc1c[nH]c2ccccc12)NC(=O)CCc1ccc(C(F)(F)F)cc1 | 0.955 | – |
| CC(C)C[C@H](NC(=O)[C@@H](CCCCNC(=O)c1cccnc1)NC(=O)[C@H](Cc1ccc(O)cc1)N(C)C(=O)[C@H](CO)NC(=O)[C@@H](Cc1cccc2ccccc12)NC(=O)CCc1ccc(F)cc1)C(=O)N[C@@H](CCCCNC(C)C)C(=O)N1CCC[C@H]1C(=O)N[C@H](C)C(N)=O ({Propanoyl(3-(4-F-phenyl))}-[d1Nal]S[NMeY][dK](Nicotinoyl)L[Lys(iPr)]P[dA]-NH2) [listing 1 of 2 here] | – | EC50 (Rattus norvegicus [1]): 10.3 µg/mL (≈ 7.84 µM) |
| CCNC(=O)[C@@H]1CCCN1C(=O)[C@H](CCCN=C(N)N)NC(=O)[C@H](CC(C)C)NC(=O)[C@@H](Cc1ccc(O)cc1)NC(=O)[C@H](Cc1ccc(O)cc1)NC(=O)[C@H](CO)NC(=O)[C@H](Cc1c[nH]c2ccccc12)NC(=O)CCc1ccc(F)cc1 | 12.6 | – |
| CCNC(=O)[C@@H]1CCCN1C(=O)[C@H](CCCN=C(N)N)NC(=O)[C@H](CC(C)C)NC(=O)[C@@H](Cc1c[nH]c2ccccc12)NC(=O)[C@H](Cc1ccc(O)cc1)NC(=O)[C@H](CO)NC(=O)[C@@H](Cc1cccc2ccccc12)NC(=O)CCc1ccc(F)cc1 | 0.00708 | – |
| CCNC(=O)[C@@H]1CCCN1C(=O)[C@H](CCCN=C(N)N)NC(=O)[C@H](CC(C)C)NC(=O)[C@@H](Cc1c[nH]c2ccccc12)NC(=O)[C@H](Cc1ccc(O)cc1)NC(=O)[C@H](CO)NC(=O)[C@@H](Cc1c[nH]c2ccccc12)NC(=O)c1cc2cc(F)ccc2[nH]1 | 41.7 | – |
| CCNC(=O)[C@@H]1CCCN1C(=O)[C@H](CCCN=C(N)N)NC(=O)[C@H](CC(C)C)NC(=O)[C@@H](CCCCNC(=O)c1cccnc1)NC(=O)[C@H](Cc1ccc(O)cc1)NC(=O)[C@H](CO)NC(=O)[C@H](Cc1c[nH]c2ccccc12)NC(=O)CCc1ccc(F)cc1 | 20.9 | – |
| CCNC(=O)[C@@H]1CCCN1C(=O)[C@H](CCCN=C(N)N)NC(=O)[C@H](CC(C)C)NC(=O)[C@@H](Cc1c[nH]c2ccccc12)NC(=O)[C@H](Cc1ccc(O)cc1)NC(=O)[C@H](CO)NC(=O)[C@H](Cc1cccc2ccccc12)NC(=O)CCc1ccc(F)cc1 | 0.00501 | – |
| CCNC(=O)[C@@H]1CCCN1C(=O)[C@H](CCCN=C(N)N)NC(=O)[C@H](CC(C)C)NC(=O)[C@@H](Cc1c[nH]c2ccccc12)NC(=O)[C@H](Cc1ccc(O)cc1)N(C)C(=O)[C@H](CO)NC(=O)[C@@H](Cc1c[nH]c2ccccc12)NC(=O)CCc1ccc(F)cc1 | 0.00708 | – |
| CCNC(=O)[C@@H]1CCCN1C(=O)[C@H](CCCN=C(N)N)NC(=O)[C@H](CC(C)C)NC(=O)[C@@H](Cc1c[nH]c2ccccc12)NC(=O)[C@H](Cc1ccc(O)cc1)NC(=O)[C@H](CO)NC(=O)[C@H](Cc1ccc(O)cc1)NC(=O)CCc1ccc(Cl)cc1 ({Propanoyl(3-(4-Cl-Ph))}-YSY[dW]LRP-NHEt) | 0.851 | – |
| CCNC(=O)[C@@H]1CCCN1C(=O)[C@H](CCCN=C(N)N)NC(=O)[C@H](CC(C)C)NC(=O)[C@@H](CCCCNC(=O)c1cccnc1)NC(=O)[C@H](Cc1ccc(O)cc1)N(C)C(=O)[C@H](CO)NC(=O)[C@@H](Cc1c[nH]c2ccccc12)NC(=O)CCc1ccc(F)cc1 [listing 1 of 2 here] | – | Supression (Rattus norvegicus [3]): 90%; EC50 (Rattus norvegicus [1]): < 0.1 µg/mL |
| CCNC(=O)[C@@H]1CCCN1C(=O)[C@H](CCCN=C(N)N)NC(=O)[C@H](CC(C)C)NC(=O)[C@@H](Cc1c[nH]c2ccccc12)NC(=O)[C@H](Cc1ccc(O)cc1)NC(=O)[C@H](CO)NC(=O)[C@@H](Cc1ccc(O)cc1)NC(=O)CCc1ccc(F)cc1 | 0.219 | – |
| CCNC(=O)[C@@H]1CCCN1C(=O)[C@H](CCCN=C(N)N)NC(=O)[C@H](CC(C)C)NC(=O)[C@@H](Cc1c[nH]c2ccccc12)NC(=O)[C@H](Cc1ccc(O)cc1)NC(=O)[C@H](CO)NC(=O)[C@H](Cc1c[nH]c2ccccc12)NC(=O)c1cc2ccccc2[nH]1 | 17.8 | – |
| CCNC(=O)[C@@H]1CCCN1C(=O)[C@H](CCCN=C(N)N)NC(=O)[C@H](CC(C)C)NC(=O)[C@@H](Cc1c[nH]c2ccccc12)NC(=O)[C@H](Cc1ccc(O)cc1)NC(=O)[C@H](CO)NC(=O)[C@@H](Cc1c[nH]c2ccccc12)NC(=O)CCc1ccc(F)cc1 [listing 1 of 2 here] | 0.0389 | – |
| CCNC(=O)[C@@H]1CCCN1C(=O)[C@H](CCCN=C(N)N)NC(=O)[C@H](CC(C)C)NC(=O)[C@@H](Cc1c[nH]c2ccccc12)NC(=O)[C@H](Cc1ccc(O)cc1)N(C)C(=O)[C@H](CO)NC(=O)[C@@H](Cc1c[nH]c2ccccc12)NC(=O)CCc1ccc(F)cc1F | 0.01 | – |
| CCNC(=O)[C@@H]1CCCN1C(=O)[C@H](CCCN=C(N)N)NC(=O)[C@H](CC(C)C)NC(=O)[C@@H](Cc1c[nH]c2ccccc12)NC(=O)[C@H](Cc1ccc(O)cc1)NC(=O)[C@H](CO)NC(=O)[C@@H](Cc1c[nH]c2ccccc12)NC(=O)CCc1ccc(F)cc1 [listing 2 of 2 here] | – | Supression (Rattus norvegicus [3]): 88% |
| CCNC(=O)[C@@H]1CCCN1C(=O)[C@H](CCCN=C(N)N)NC(=O)[C@H](CC(C)C)NC(=O)[C@@H](CCCCNC(=O)c1cccnc1)NC(=O)[C@H](Cc1ccc(O)cc1)N(C)C(=O)[C@H](CO)NC(=O)[C@@H](Cc1c[nH]c2ccccc12)NC(=O)CCc1ccc(F)cc1 [listing 2 of 2 here] | 0.0347 | – |
| CCNC(=O)[C@@H]1CCCN1C(=O)[C@H](CCCN=C(N)N)NC(=O)[C@H](CC(C)C)NC(=O)[C@@H](Cc1c[nH]c2ccccc12)NC(=O)[C@H](Cc1ccc(O)cc1)NC(=O)[C@@H]1CC(O)CN1C(=O)[C@@H](Cc1c[nH]c2ccccc12)NC(=O)CCc1ccc(F)cc1 (stereo partly drawn) | 20.9 | – |
| CCNC(=O)[C@@H]1CCCN1C(=O)[C@H](CCCN=C(N)N)NC(=O)[C@H](CC(C)C)NC(=O)[C@@H](Cc1c[nH]c2ccccc12)NC(=O)[C@H](Cc1ccc(O)cc1)NC(=O)[C@H](CO)NC(=O)[C@@H](Cc1c[nH]c2ccccc12)NC(=O)CCc1ccc(F)cc1F | 0.0141 | – |
| CC(C)C[C@H](NC(=O)[C@@H](CCCCNC(=O)c1cccnc1)NC(=O)[C@H](Cc1ccc(O)cc1)N(C)C(=O)[C@H](CO)NC(=O)[C@@H](Cc1cccc2ccccc12)NC(=O)CCc1ccc(F)cc1)C(=O)N[C@@H](CCCCNC(C)C)C(=O)N1CCC[C@H]1C(=O)N[C@H](C)C(N)=O ({Propanoyl(3-(4-F-phenyl))}-[d1Nal]S[NMeY][dK](Nicotinoyl)L[Lys(iPr)]P[dA]-NH2) [listing 2 of 2 here] | 0.00741 | – |
